Assay outcomes from PubChem.
GASC1 inh: KDM4C (human) demethylase inhibition | Q9H3R0 | GST-KDM4C 2-372, H3K9me3 peptide, LANCE TR-FRET | inhibition, % at 12.5 µM | actives 0.15% (n = 96,000);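 active means mean replicate inhibition above about 25%, with at least 55% of replicates also reaching it, limit read from the data, passing the limit was not always enough; inconclusive means only one of those two conditions met; inactive means neither condition met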
Target sequence (Q9H3R0 2-372 limits assumed): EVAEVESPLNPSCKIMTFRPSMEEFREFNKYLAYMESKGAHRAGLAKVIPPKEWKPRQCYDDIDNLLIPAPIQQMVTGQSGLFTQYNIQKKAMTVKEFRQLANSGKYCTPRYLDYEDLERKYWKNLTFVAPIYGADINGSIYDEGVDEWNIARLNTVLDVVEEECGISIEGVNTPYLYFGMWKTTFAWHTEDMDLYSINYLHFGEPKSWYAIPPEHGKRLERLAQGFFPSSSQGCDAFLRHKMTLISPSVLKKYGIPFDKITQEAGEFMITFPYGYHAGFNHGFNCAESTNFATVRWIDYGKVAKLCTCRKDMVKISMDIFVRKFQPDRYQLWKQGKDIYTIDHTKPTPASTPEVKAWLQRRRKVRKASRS
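material = GST-tagged GASC-1 (JMJD2C) catalytic fragment, aa 2-372 | amount = enzyme final amount 10 nM | medium = HEPES buffer, pH 7.5, plus ascorbate | also added = H3K9me3 peptide substrate, Fe(II), 2-oxoglutarate | dosing = single dose | times = 30 min demethylation and 1 h detection at room temperature | detection = LANCE TR-FRET | read-out basis = Fall in 671/618 emission ratio as inhibition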
T cruzi growth-1: inhibitors of T. cruzi proliferation; T. cruzi beta-gal in NIH3T3, GalScreen luminescence, 90 h; inhibition, % at 8.34 µM; actives 5.9% (n = 77,000); AID 624255;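 active means mean inhibition above about 93%, with at least 55% of replicates each passing it, limit read from the data, passing the limit was not always enough; inconclusive means only one of those two conditions holds; inactive means neither condition holds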
IDH1 R132H inh: blocks human IDH1 R132H reductase activity | O75874 | diaphorase/resazurin fluorescence, 60 min | inhibition, % at 10 µM | actives 0.18% (n = 70,000) | AID 624101; in the data active means inhibition above about 34%; inconclusive means no clear call, values can overlap the other calls; inactive means below about 11%;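 further: 0% = DMSO and 100% = no enzyme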
T cruzi growth-2: Trypanosoma cruzi proliferation inhibition. actives 72% (n = 5,600). shares compounds with T cruzi growth-1. T. cruzi beta-gal in NIH3T3, GalScreen luminescence, 90 h. inhibition, % at 8.35 µM;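 active means mean replicate inhibition above about 95% and at least 55% of replicates individually reaching it, limit read from the data; inconclusive means only one of the two criteria is met; inactive means neither criterion is met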
T cruzi growth-3: Trypanosoma cruzi proliferation inhibition; shares compounds with T cruzi growth-1; T. cruzi beta-gal in NIH3T3, GalScreen luminescence, 90 h; inhibition, % at 2.09 µM; actives 21% (n = 5,600); AID 651740;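 active means mean inhibition above about 95%, with at least 55% of replicates also reaching it, limit read from the data; inconclusive means meets just one of the two conditions; inactive means meets neither condition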;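 further: plate controls were neutral control median for no effect and positive control median for full effect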
3T3 cytotox: kills mouse NIH/3T3 fibroblasts | shares compounds with T cruzi growth-1 | NIH/3T3 viability, CellTiter-Glo ATP luminescence, 90 h | cytotoxicity (signal decrease), % at 8.35 µM | actives 14% (n = 5,600) | AID 651742;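 active means mean signal decrease across replicates above about 35% based on untreated-well scatter, with enough replicates individually passing, limit read from the data; inconclusive means no rule stated though some were filed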;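 further: 0% = median of neutral control wells and 100% = median of positive control wells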
NIH3T3 tox 2: cytotoxicity in mouse NIH/3T3 fibroblasts; AID 651744; shares compounds with T cruzi growth-1; inhibition, % at 24.9 µM; NIH/3T3 viability, CellTiter-Glo ATP luminescence, 90 h; actives 56% (n = 5,600);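 active means mean loss of cell viability signal at or above a set limit, and enough replicates individually reaching it; inconclusive means meets only the mean limit or only the replicate share; inactive means meets neither condition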;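 further: 0% = median of neutral control wells and 100% = median of positive control wells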
* = called active by the depositor; ? = inconclusive; / = not tested or not shown; + = active, no number. Shown is part of a subset that was picked to be rich in hits.

SMILES	GASC1 inh	T cruzi growth-1	IDH1 R132H inh	T cruzi growth-2	T cruzi growth-3	3T3 cytotox	NIH3T3 tox 2
C[C@@H]1CN([C@H](C)CO)C(=O)c2cc(NS(=O)(=O)c3ccc(Cl)cc3)ccc2O[C@@H](C)CCCCO[C@H]1CN(C)C(=O)Nc1ccccc1	0	?	1	101*	28	-44	-23
C[C@H]1CCCCO[C@H](CN(C)CC2CC2)[C@@H](C)CN([C@@H](C)CO)C(=O)c2cc(NC(=O)C3CCCCC3)ccc2O1	0	102*	/	94	70	-25	-43
COc1ccc(S(=O)(=O)N(C)C[C@@H]2OCCCC[C@H](C)Oc3ccc(NC(=O)Nc4ccc(F)cc4)cc3C(=O)N([C@@H](C)CO)C[C@@H]2C)cc1	0	116*	/	108*	93	-17	-11
C[C@@H](NC(=O)[C@H]1[C@H](CO)[C@H]2Cn3c(cccc3=O)[C@@H]1N2Cc1ccccc1)c1ccccc1	-1	101*	/	69	-27	-5	-1
COc1ccc(-c2nn(CCC(=O)O)c3nc(C)cc(C)c23)c(OC)c1	/	/	1	/	/	/	/
CCOC(=O)c1c(NC(=O)CN2C(=O)c3cccc4cccc(c34)C2=O)sc2c1CCC2	/	/	0	/	/	/	/
C[C@@H]1CCCCO[C@H](CN(C)Cc2ccc(Cl)c(Cl)c2)[C@@H](C)CN([C@H](C)CO)C(=O)c2cc(N(C)C)ccc2O1	-1	86	0	/	/	/	/
CC(C)CC#Cc1ccc2c(c1)O[C@@H](CN(C)C(=O)Cc1ccncc1)[C@H](C)CN([C@H](C)CO)S2(=O)=O	-2	73	1	/	/	/	/
C[C@H](CO)N1C[C@H](C)[C@@H](CN(C)C)Oc2cc(-c3cccc(F)c3)ccc2S1(=O)=O	1	-18	-1	/	/	/	/
C/C=C/c1ccc([C@@H]2[C@H](CO)N(C(=O)C3CC3)[C@H]2CN(CC)C(C)=O)cc1	2	100*	/	59	1	-12	-6
O=C(CN1CCOCC1)N1CCCCN2[C@H](CO)[C@H](c3ccc(-c4ccccc4F)cc3)[C@@H]2C1	0	85	/	/	/	/	/
C/C=C/c1cnc2c(c1)C(=O)N([C@H](C)CO)C[C@H](C)[C@@H](CN(C)Cc1ccc(F)cc1)O2	7	46	0	/	/	/	/
CCc1cnc(N2[C@H](C#N)[C@H](c3ccc(C#Cc4ccccc4F)cc3)[C@H]2CO)s1	0	100*	/	91	106*	-9	95*
CCCC#Cc1ccc2c(c1)O[C@H](CN(C)Cc1cccnc1)[C@@H](C)CN([C@H](C)CO)S2(=O)=O	1	123*	-4	106*	104*	32	92*
Cc1cccc(S(=O)(=O)N2CCCCN3[C@@H](CO)[C@@H](c4ccc(C#CC5CC5)cc4)[C@@H]3C2)c1	-1	65	/	/	/	/	/
C[C@H]1CN([C@@H](C)CO)S(=O)(=O)c2ccc(C3=CCCC3)cc2O[C@@H]1CN(C)C(=O)Cc1ccncc1	1	93	/	/	/	/	/
CN(C)C(=O)c1cccc(-c2ccc3c(c2)[C@@H]2[C@@H](CCN2C(=O)Cc2ccccn2)[C@@H](CO)N3C)c1	2	27	/	/	/	/	/
C[C@H]1CN([C@@H](C)CO)C(=O)c2cccc(NC(=O)c3cnccn3)c2O[C@@H]1CN(C)Cc1ccc(Cl)c(Cl)c1	1	109*	/	84	-3	-11	50*
COc1ccc(C2CC(C(F)(F)F)n3ncc(C(=O)Nc4sc5c(c4C#N)CCC(C)C5)c3N2)cc1OC (stereo unspecified)	/	/	0	/	/	/	/
CN(C)C(=O)[C@@H]1[C@@H](CO)[C@@H]2Cn3c(ccc(C4=CCCC4)c3=O)[C@@H]2N1Cc1ccccn1	3	33	/	/	/	/	/
Cc1noc(C)c1C(=O)n1cc2c(n1)-c1cc(F)ccc1SC2	/	/	-1	/	/	/	/
Cc1ccc(S(=O)(=O)Nc2ccc3c(c2)C(=O)N([C@H](C)CO)C[C@@H](C)[C@H](CN(C)S(=O)(=O)c2ccc(Cl)cc2)OCCCC[C@@H](C)O3)cc1	8	55	-3	/	/	/	/
CC(C)CC#Cc1ccc([C@@H]2[C@@H](CO)N3CCCCN(C(=O)NC4CCCC4)C[C@H]23)cc1	1	84	/	/	/	/	/
C[C@H](CO)N1C[C@H](C)[C@@H](CN(C)S(=O)(=O)c2ccc(Cl)cc2)OCc2cnnn2CCCC1=O	1	7	-2	/	/	/	/
O=C(C1CCOCC1)N1CC[C@H]2[C@H](CO)Nc3ccc(-c4ccc(F)cc4)cc3[C@H]21	-1	101*	/	104*	48	-12	-9
SMILES	GASC1 inh	T cruzi growth-1	IDH1 R132H inh	T cruzi growth-2	T cruzi growth-3	3T3 cytotox	NIH3T3 tox 2
CS(=O)(=O)N(CC(=O)NC1CCCCC1)c1ccc(F)cc1	/	/	0	/	/	/	/
CC(=O)OCC(Cc1ccccc1)NC(=O)C(Cc1ccccc1)NC(=O)c1ccccc1 (stereo unspecified)	/	/	0	/	/	/	/
CC(Oc1cccc(Cl)c1)C(=O)NCc1ccco1 (stereo unspecified)	/	/	0	/	/	/	/
O=C(CSc1nc2ccccc2[nH]1)Nc1ccc(Br)cc1Cl	/	/	0	/	/	/	/
COc1ccc(CN(C)C[C@@H]2OCCCC[C@@H](C)Oc3ccc(NC(=O)Nc4ccc(C(F)(F)F)cc4)cc3C(=O)N([C@H](C)CO)C[C@@H]2C)cc1	/	?	/	97*	108*	7	29*
CCCC#Cc1ccc([C@H]2[C@H](CO)N3CCCCN(Cc4ccncc4)C[C@@H]23)cc1	2	107*	/	100*	46	34	86*
C/C=C/c1ccc([C@@H]2[C@@H](CN(CC)C(=O)CC)N(C(C)=O)[C@H]2CO)cc1	2	-2	/	/	/	/	/
O=C(NCC1CC1)[C@@H]1[C@@H](CO)[C@@H]2Cn3c(ccc(-c4cccnc4)c3=O)[C@@H]2N1Cc1cocn1	4	20	/	/	/	/	/
O=C(CNS(=O)(=O)c1ccccc1)Nc1ccc(I)cc1	/	/	0	/	/	/	/
O=C(O)C1CCCCC1C(=O)Nc1ccc([N+](=O)[O-])cc1 (stereo unspecified)	/	/	0	/	/	/	/
Cc1ccc(NC(=O)CSc2nnnn2C)c(C)c1	/	/	0	/	/	/	/
CN(C)CC(=O)N1[C@H](C(=O)NC2CCC2)[C@@H](CO)[C@@H]2Cn3c(ccc(-c4ccccc4)c3=O)[C@@H]21	2	+	/	60	-20	-13	-24
Cc1ccc(S(=O)(=O)Nc2ccc(C(=O)Nc3cccc(N(C)S(C)(=O)=O)c3)cc2)cc1	/	/	0	/	/	/	/
O=C(NC1CCCC1)N1CCCCN2[C@H](CO)[C@@H](c3ccc(/C=C/c4ccccc4)cc3)[C@@H]2C1	-3	107*	/	100*	101*	20	104*
COc1ccc(OC)c(S(=O)(=O)N2CCC(C(=O)Nc3ccc(Oc4ccccc4)cc3)CC2)c1	/	/	-1	/	/	/	/
CCN1[C@@H]2c3ccc(C4=CCCCC4)c(=O)n3C[C@@H]2[C@@H](CO)[C@@H]1C(=O)NC1Cc2ccccc2C1	4	105*	/	106*	25	18	41*
